Test results: PubChem BioAssay
The source made the active and inactive calls.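 The calls were made as follows, unless noted: active = Her2 level under about 52% in both replicate screens, with viability over 70% of control (limit read from the data); inconclusive = Her2 under the limit in one screen only, or viability under 70%; inactive = Her2 level above the set limit.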

Assays:
[1] = Her2 expression decrease, cell viability multiplex – SKBR3 breast tumor cells, AlphaScreen, ATP viability, primary screen (AID 461); conditions: SKBR3 Her2 protein level, 18-24 h, measured here: SKBR3 viability, ATP luminescence, at 10 µM;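 as to Her2 level: lower value means less Her2 protein in the cells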;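 as to viability: percent of carrier control wells set as 100% viability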
[2] = target: Receptor tyrosine-protein kinase erbB-2 (Homo sapiens) (UniProt P04626); assay: as above; conditions: 18-24 h, at 10 µM, stronger effect = lower value
[3] = reduced viability of SK-BR-3 breast cancer cells – cell-based, 24 h, human, pilot screen (AID 572;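 active = viability at or below 10% of carrier control in both of two separate runs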;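 also: compound exposure lasted between 18 and 24 h rather than exactly 24 h; 100% = carrier-treated control wells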); conditions: SK-BR-3 viability, CellTiter-Glo luminescence, at 10 µM, stronger effect = lower value
[4] = HUVEC growth inhibition – cell-based, human, primary screen (AID 575;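 active = viability at or below 30% in both replicate assays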;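 also: 100% = median of untreated cell wells with 0.1% DMSO on each plate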); conditions: HUVEC proliferation, CellTiter-Glo luminescence, 72 h; at 10 µM; stronger effect = lower value
In short: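 System: primary human umbilical vein endothelial cells; Quantity: 1250 endothelial cells in each well; Buffer or medium: supplemented EBM, 2% fetal bovine serum; Doses: one dose, 10 µM final, 0.1% DMSO; Incubation: 72 h compound incubation; Technique: ATP-based CellTiter-Glo luminescent read; Evaluation: percent of median DMSO-control luminescence; Controls: vehicle and MePR control wells.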

[5] = H69AR cell proliferation blockers – human, duplicate replicates, primary screen (AID 580;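 active = viability at or under a set limit in both replicates, limit being median viability minus 3 SD, cut at about 48% in these data, passing the limit was not always enough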;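 also: 100% = mean luminescence of untreated wells and 0% = no signal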); conditions: H69AR lung tumor cells viability, ATP luminescence, 72 h; at 10 µM; stronger effect = lower value
[6] = MRP1 drug-resistance reversers in H69AR cells – cell-based, doxorubicin co-treatment, pilot screen (AID 601;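 active = viability loss from added drug above about 55%, and viability with drug at most 40%, in both replicates, limit read from the data, passing the limit was not always enough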); conditions: CellTiter-Glo, 72 h, at 10 µM; for differential viability (reversal): stronger effect = higher value
[7] = yeast transport mutant growth inhibition pilot in 384-well plates, post-Golgi transport modulator project (AID 636; in the data active = inhibition above about 31%); conditions: absorbance 615 nm, about 18 h, stronger effect = higher value
[8] = growth suppression of yeast trafficking mutant, preliminary HTS, modulators of trafficking downstream of Golgi apparatus project, 1536-format plate, OD 615 nm (AID 637; in the data active = inhibition above about 30%); conditions: yeast transport mutant growth, absorbance 615 nm, 18 h; stronger effect = higher value
[9] = H69AR cells + 2 uM doxorubicin, measured here: viability with 2 uM doxorubicin, stronger effect = lower value
[10] = H69AR cells, compound alone cytotoxicity

Chain of Receptor tyrosine-protein kinase erbB-2 (Homo sapiens) (P04626 whole entry, looked up): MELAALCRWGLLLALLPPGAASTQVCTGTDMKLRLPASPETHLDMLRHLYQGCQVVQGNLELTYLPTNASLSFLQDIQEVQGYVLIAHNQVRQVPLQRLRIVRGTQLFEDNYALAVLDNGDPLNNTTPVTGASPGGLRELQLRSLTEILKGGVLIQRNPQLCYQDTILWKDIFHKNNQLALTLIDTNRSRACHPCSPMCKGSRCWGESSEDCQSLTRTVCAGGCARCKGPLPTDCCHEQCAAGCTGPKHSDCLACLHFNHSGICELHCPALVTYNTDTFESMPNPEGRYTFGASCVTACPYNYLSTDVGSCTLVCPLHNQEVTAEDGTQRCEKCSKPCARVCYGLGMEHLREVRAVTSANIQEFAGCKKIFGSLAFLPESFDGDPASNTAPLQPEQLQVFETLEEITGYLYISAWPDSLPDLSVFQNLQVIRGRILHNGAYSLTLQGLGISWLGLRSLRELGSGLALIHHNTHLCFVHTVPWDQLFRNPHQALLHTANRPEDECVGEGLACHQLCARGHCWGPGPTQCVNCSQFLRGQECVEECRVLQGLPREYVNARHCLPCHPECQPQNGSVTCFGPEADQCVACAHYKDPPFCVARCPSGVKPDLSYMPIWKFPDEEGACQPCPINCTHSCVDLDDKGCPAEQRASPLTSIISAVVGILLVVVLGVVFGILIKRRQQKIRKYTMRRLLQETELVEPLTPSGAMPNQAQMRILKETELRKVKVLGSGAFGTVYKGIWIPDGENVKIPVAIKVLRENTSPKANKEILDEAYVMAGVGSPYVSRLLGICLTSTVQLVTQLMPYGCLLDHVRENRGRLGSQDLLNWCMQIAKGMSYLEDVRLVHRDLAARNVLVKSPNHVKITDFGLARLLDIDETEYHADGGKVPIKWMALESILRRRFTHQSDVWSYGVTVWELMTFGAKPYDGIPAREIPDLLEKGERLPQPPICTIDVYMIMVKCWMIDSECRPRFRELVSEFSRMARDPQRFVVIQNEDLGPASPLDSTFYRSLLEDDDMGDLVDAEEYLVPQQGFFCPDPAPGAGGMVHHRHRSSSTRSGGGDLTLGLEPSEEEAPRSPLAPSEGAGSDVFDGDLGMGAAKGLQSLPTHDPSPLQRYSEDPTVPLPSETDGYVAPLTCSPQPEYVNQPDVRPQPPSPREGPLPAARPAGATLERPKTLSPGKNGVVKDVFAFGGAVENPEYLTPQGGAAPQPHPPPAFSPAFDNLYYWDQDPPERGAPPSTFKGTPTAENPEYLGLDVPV

SMILES | viability [1] [%] | Her2 level [2] | viability [3] | viability [4] | viability [5] | differential viability (reversal) ([6]; H69AR cells + 2 uM doxorubicin) | viability [6, 9] [%] | viability [6, 10] [%] | inhibition [7] | inhibition [8]
CC(=O)c1c(NCCc2ccccc2)cc(C)oc1=O | 99.5 | 86% (inactive) | 99.5% (inactive) | 119% (inactive) | 101% (inactive) | 9.25% (inactive) | 91.5 | 101 | -2.57% (inactive) | -4.83% (inactive)
CCOc1ccc(NC(=O)CSc2nnnn2CC(=O)O)cc1 | 104 | 98% (inactive) | 104% (inactive) | 96% (inactive) | 95.7% (inactive) | -4.13% (inactive) | 99.8 | 95.7 | -3.16% (inactive) | -5.65% (inactive)
CCC(C)(C(=O)NC1CCCCC1)N(CC1CCCO1)C(=O)c1ccccn1 (stereo not given) | 82 | 99% (inactive) | 82% (inactive) | 91.6% (inactive) | 89% (inactive) | -1.55% (inactive) | 90.6 | 89 | -0.26% (inactive) | -1.15% (inactive)
CCn1c(NCc2ccc(N(C)C)cc2)nc2ccccc21 | 84.5 | 87.5% (inactive) | 84.5% (inactive) | 101% (inactive) | 97.9% (inactive) | 11.2% (inactive) | 86.7 | 97.9 | -2.03% (inactive) | -1.5% (inactive)
CCOc1cc(C2C(C#N)=C(N)OC(C)=C2C(C)=O)cc(Br)c1O (stereo not given) | 114 | 91% (inactive) | 114% (inactive) | 120% (inactive) | 90.3% (inactive) | 6.05% (inactive) | 84.2 | 90.3 | -5.95% (inactive) | -6.83% (inactive)
COc1ccc2nc(CC(C)(C)CC(=O)O)c[n+]([O-])c2c1 | 109 | 95.5% (inactive) | 109% (inactive) | 106% (inactive) | 99.2% (inactive) | 9.58% (inactive) | 89.6 | 99.2 | -2.7% (inactive) | 5.08% (inactive)
O=C(COc1ccc(S(=O)(=O)NC2CCCCC2)cc1Cl)NCC1CCCO1 (stereo not given) | 88.5 | 98% (inactive) | 88.5% (inactive) | 98.6% (inactive) | 89.4% (inactive) | 0.36% (inactive) | 89 | 89.4 | -5.07% (inactive) | -7.78% (inactive)
CCOc1ccccc1Nc1ncnc2ccccc12 | 101 | 81% (inactive) | 101% (inactive) | 78.4% (inactive) | 82% (inactive) | 1.99% (inactive) | 80 | 82 | -1.45% (inactive) | 0.18% (inactive)
Nn1c(SCC(=O)Nc2ccc3c(c2)OCCO3)nnc1C(F)(F)F | 88.5 | 78.5% (inactive) | 88.5% (inactive) | 88.3% (inactive) | 80.9% (inactive) | -7.85% (inactive) | 88.8 | 80.9 | -2.5% (inactive) | 1.27% (inactive)
Cc1noc(C)c1CSc1nc2cc(S(=O)(=O)N3CCOCC3)ccc2o1 | 98.5 | 93% (inactive) | 98.5% (inactive) | 96.7% (inactive) | 83.6% (inactive) | -0.29% (inactive) | 83.9 | 83.6 | -5.48% (inactive) | 5.56% (inactive)
CCOC(=O)c1sc(NC(=O)CSc2nnc3c4ccccc4n(CC)c3n2)nc1C | 83.5 | 104% (inactive) | 83.5% (inactive) | 104% (inactive) | 96.2% (inactive) | -0.44% (inactive) | 96.7 | 96.2 | 1.67% (inactive) | -3.33% (inactive)
O=C(c1cccc(Cl)c1)N1CCN(Cc2ccncc2)CC1 | 92 | 96.5% (inactive) | 92% (inactive) | 96.2% (inactive) | 105% (inactive) | 9.47% (inactive) | 95.8 | 105 | -0.27% (inactive) | 6.89% (inactive)
COc1cc(C2C(C#N)=C(N)OC3=C2C(=O)CC(C)(C)C3)ccc1OC(=O)N1CCOCC1 (stereo not given) | 84.5 | 94.5% (inactive) | 84.5% (inactive) | 97.6% (inactive) | 98.8% (inactive) | 4.58% (inactive) | 94.2 | 98.8 | 1.49% (inactive) | -7.54% (inactive)
Cc1cccc(COc2ccc(/C(O)=C3\C(=O)C(=O)N(CCN(C)C)C3c3ccncc3)cc2)c1 (stereo not given) | 108 | 94% (inactive) | 108% (inactive) | 105% (inactive) | 97.3% (inactive) | -3.29% (inactive) | 101 | 97.3 | -2.11% (inactive) | 3.28% (inactive)
O=C(CCCCCN1C(=O)CCC1=O)NCc1ccccc1 | 103 | 73% (inactive) | 103% (inactive) | 100% (inactive) | 98.2% (inactive) | 13.5% (inactive) | 84.7 | 98.2 | -7.97% (inactive) | 4.13% (inactive)
O=S(=O)(c1ccc(S(=O)(=O)N2CCN3CCCC3C2)cc1)N1CCCC1 (stereo not given) | 80.5 | 90.5% (inactive) | 80.5% (inactive) | 104% (inactive) | 98.9% (inactive) | 16.1% (inactive) | 82.8 | 98.9 | -0.77% (inactive) | 0.17% (inactive)
CCCCCc1c(O)nc(SCC(=O)NCC2CCCO2)[nH]c1=O (stereo not given) | 96 | 110% (inactive) | 96% (inactive) | 96.9% (inactive) | 105% (inactive) | 12.2% (inactive) | 93 | 105 | 0% (inactive) | -3.81% (inactive)
Cc1nc(=S)n(-c2ccccc2)[nH]1 | 104 | 107% (inactive) | 104% (inactive) | 107% (inactive) | 107% (inactive) | 2.28% (inactive) | 105 | 107 | -3.2% (inactive) | -9.35% (inactive)
Cc1ccc(NCc2nnc(SCC(=O)N3CCCCC3)n2CC2CCCO2)c(C)c1 (stereo not given) | 94.5 | 99% (inactive) | 94.5% (inactive) | 106% (inactive) | 88.7% (inactive) | 1.68% (inactive) | 87 | 88.7 | -6.8% (inactive) | 1.13% (inactive)
CN1CC(=O)N(CC(=O)NCCc2ccc(F)cc2)c2ccccc2C1=O | 95 | 90.5% (inactive) | 95% (inactive) | 105% (inactive) | 90% (inactive) | -3.62% (inactive) | 93.6 | 90 | -6.36% (inactive) | 1.75% (inactive)
CN1C2C=C3C(C#N)=C(N)C(C#N)(C#N)[C@@H](c4ccc(Cl)cc4)[C@@H]3C1CC2 (stereo not given in full) | 95 | 87% (inactive) | 95% (inactive) | 91.3% (inactive) | 68.9% (inactive) | -26.1% (inactive) | 94.9 | 68.9 | -5.73% (inactive) | -0.32% (inactive)
CCc1ccccc1NC(=O)CN(c1cccc(OC)c1)S(C)(=O)=O | 112 | 124% (inactive) | 112% (inactive) | 110% (inactive) | 100% (inactive) | 14.6% (inactive) | 85.8 | 100 | -4% (inactive) | -7.74% (inactive)
Cc1ccc(-c2ccc(=O)n(CCC(=O)NCc3ccccn3)n2)cc1 | 94.5 | 84% (inactive) | 94.5% (inactive) | 89.3% (inactive) | 84.3% (inactive) | -1.96% (inactive) | 86.2 | 84.3 | -3.95% (inactive) | 0.81% (inactive)
CCC1Oc2ccccc2N(CC(=O)Nc2ccc(OC)cc2OC)C1=O (stereo not given) | 90.5 | 95.5% (inactive) | 90.5% (inactive) | 106% (inactive) | 100% (inactive) | 15% (inactive) | 85.3 | 100 | -2.24% (inactive) | -1.09% (inactive)
CC(C)CNC(=O)C1C2C=CC(C2)C1C(=O)O (stereo not given) | 96 | 96% (inactive) | 96% (inactive) | 108% (inactive) | 111% (inactive) | 9.12% (inactive) | 102 | 111 | -1.33% (inactive) | -1.77% (inactive)
O=C(O)c1[nH]c2ccc(Cl)cc2c1CC(=O)N1CCN(C(=O)c2ccco2)CC1 | 83.5 | 112% (inactive) | 83.5% (inactive) | 108% (inactive) | 95.8% (inactive) | 5.25% (inactive) | 90.5 | 95.8 | -4.34% (inactive) | -9.83% (inactive)
Cn1c(SCC(N)=O)nnc1C1CCN(S(=O)(=O)c2ccccc2C(F)(F)F)CC1 | 114 | 97.5% (inactive) | 114% (inactive) | 112% (inactive) | 104% (inactive) | 7.31% (inactive) | 96.5 | 104 | -7.03% (inactive) | -0.33% (inactive)
CC(C)C1N=C2c3ccccc3N=C(SCc3cc(=O)n4ccccc4n3)N2C1=O (stereo not given) | 89 | 135% (inactive) | 89% (inactive) | 97.6% (inactive) | 80.1% (inactive) | -20.5% (inactive) | 101 | 80.1 | 2.24% (inactive) | -3.67% (inactive)
